Source: paper PMC5352491 (ACS chemical neuroscience, 2016)
“Also recorded” adds a separate entry of the source. Read-outs that look alike come from different tables or passages of the source.

Experiments:
[1] = biological target: human μ opioid receptor (μ-OR) (Homo sapiens, UniProt P35372); experiment: cell-based; assay type: cell-based
[2] = biological target: human δ opioid receptor (δ-OR) (Homo sapiens, UniProt P41143); experiment: calcium mobilization assay, δ-OR agonist activity; assay type: cell-based; conditions: for δ-OR agonist activity in HTS of extract / LC-MS fractions: approximately 20.0 μg/mL, DPDPE control 100 nM; for activity at δ-OR (agonist or antagonist): up to 50.0 μM
human δ opioid receptor (δ-OR), sequence (P41143 whole entry): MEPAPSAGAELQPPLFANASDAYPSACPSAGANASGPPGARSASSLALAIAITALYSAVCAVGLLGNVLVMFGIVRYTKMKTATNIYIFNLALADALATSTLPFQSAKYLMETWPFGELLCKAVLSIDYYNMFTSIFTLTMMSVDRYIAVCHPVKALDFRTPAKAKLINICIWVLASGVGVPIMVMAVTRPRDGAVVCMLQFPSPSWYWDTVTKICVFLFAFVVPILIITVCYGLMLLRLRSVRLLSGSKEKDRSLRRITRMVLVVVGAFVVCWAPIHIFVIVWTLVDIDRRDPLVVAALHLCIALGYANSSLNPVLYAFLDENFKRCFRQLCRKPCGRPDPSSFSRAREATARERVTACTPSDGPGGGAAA

κ-OR = κ-OR (Homo sapiens, UniProt P41145); experiment: κ-OR agonist/antagonist screen; assay type: cell-based; conditions: up to 50.0 μM
κ-OR, sequence (P41145 whole entry): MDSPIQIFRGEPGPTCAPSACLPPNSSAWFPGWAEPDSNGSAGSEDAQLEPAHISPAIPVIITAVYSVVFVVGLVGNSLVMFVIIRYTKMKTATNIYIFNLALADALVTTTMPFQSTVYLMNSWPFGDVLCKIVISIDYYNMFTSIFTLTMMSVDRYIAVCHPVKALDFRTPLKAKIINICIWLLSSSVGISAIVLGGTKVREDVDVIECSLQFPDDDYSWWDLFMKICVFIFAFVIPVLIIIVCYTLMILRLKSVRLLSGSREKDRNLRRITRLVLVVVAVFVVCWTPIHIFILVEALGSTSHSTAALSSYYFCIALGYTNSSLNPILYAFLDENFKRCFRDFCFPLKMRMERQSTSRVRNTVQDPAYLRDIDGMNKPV

μ-OR [3] = experiment: fluorescent endocytosis assay; assay type: cell-based; conditions: 30 min; DAMGO 1 μM, others 10 μM
human μ-OR [4] = biological target: T1, human μ-OR (Homo sapiens, UniProt P35372); experiment: cell-based; conditions: HEK-293T, read-out: Gi Emax(%)
Target sequence in this assay (P35372 whole entry): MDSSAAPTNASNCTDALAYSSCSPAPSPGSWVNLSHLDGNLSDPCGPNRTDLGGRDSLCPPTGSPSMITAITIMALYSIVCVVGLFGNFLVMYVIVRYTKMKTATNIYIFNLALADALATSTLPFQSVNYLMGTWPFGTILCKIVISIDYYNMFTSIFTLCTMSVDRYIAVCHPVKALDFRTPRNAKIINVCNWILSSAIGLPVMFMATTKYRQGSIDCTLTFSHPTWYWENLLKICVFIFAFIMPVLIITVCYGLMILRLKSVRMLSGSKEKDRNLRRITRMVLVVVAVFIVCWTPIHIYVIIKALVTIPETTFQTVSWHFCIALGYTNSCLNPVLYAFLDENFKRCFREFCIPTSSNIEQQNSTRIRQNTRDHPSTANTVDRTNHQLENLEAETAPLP

HEK 293T cells = experiment: toxicity seen in the β-arrestin-2 recruitment assay; assay type: cell-based; conditions: cells of the β-arrestin-2 dose-response
μ-OR [5] = experiment: biotin protection endocytosis assay; assay type: cell-based; conditions: 10 μM each, 30 min
human μ-OR [6] = biological target: T1, human μ-OR; experiment: cell-based; conditions: HEK-293T, read-out: β-arrestin-2 Emax (%)
Target sequence in this assay (P35372 whole entry): as above
Target sequence in this assay (P32121 whole entry partner): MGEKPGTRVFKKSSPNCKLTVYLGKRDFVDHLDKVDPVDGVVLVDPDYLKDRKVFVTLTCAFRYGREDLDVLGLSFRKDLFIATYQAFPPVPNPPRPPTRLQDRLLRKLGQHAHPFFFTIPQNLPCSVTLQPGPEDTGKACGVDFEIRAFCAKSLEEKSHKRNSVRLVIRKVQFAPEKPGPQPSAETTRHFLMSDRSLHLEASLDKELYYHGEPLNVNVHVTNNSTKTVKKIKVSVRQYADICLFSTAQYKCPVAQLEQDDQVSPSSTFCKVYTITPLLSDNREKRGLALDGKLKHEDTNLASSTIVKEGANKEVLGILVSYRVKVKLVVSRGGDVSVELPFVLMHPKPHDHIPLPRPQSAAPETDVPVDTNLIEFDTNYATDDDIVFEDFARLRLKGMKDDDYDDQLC

WT C57BL/6 mice [7] = conditions: mouse, in vivo, ip, 40 mg/kg
δ-KO C57BL/6 mice [8] = experiment: forced swim test, δ-OR knockout mice; assay type: in vivo; conditions: 40 mg/kg ip, p = 0.20 vs saline
Summary of the method: (§1)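 Male C57BL/6 mice (wild type or δ-OR knockout littermates, 8–10 weeks, 9 per group) on a 12-h reversed light/dark cycle, tested in the dark phase after 2 h room habituation. Given saline vehicle or test compound (40 mg/kg ip), then placed in a water cylinder (30 cm diameter, 22–24 cm deep, 36.0 ± 0.2 °C) for 6 min. Video recorded; seconds immobile scored.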

WT C57BL/6 mice [9] = experiment: forced swim test, wild type mice; assay type: in vivo; conditions: 40 mg/kg ip; for antidepressant-like activity in forced swim test: p = 0.003 vs saline, 40 mg/kg
Summary of the method: as §1

δ-KO C57BL/6 mice [10] = conditions: mouse, in vivo, ip, 40 mg/kg
WT C57BL/6 mice [11] = conditions: unknown target; cited from earlier work

human μ opioid receptor (μ-OR), sequence (P35372 whole entry): as the sequence (P35372 whole entry) above

With COc1cc2ccnc3c2c(c1O)NC=C3 [9-demethyl aaptamine (11), 9-demethyl aaptamine] the “μ-OR agonist activity in HTS of extract / LC-MS fractions” value [1] was “very weak partial agonism”, the EC50 ([1]; read-out: EC50 μ-OR) was 6.03 ± 1.2 µM and the “δ-OR agonist activity in HTS of extract / LC-MS fractions” value [2] was “measurable δ-OR agonist activity”.

In the case of O=C1c2ccccc2-[n+]2ccc3c([nH]c4ccccc43)c21 [fascaplysin (17), fascaplysin], the “activity at κ-OR (agonist or antagonist)” value (κ-OR) is reported as “no significant agonist or antagonist activity”, the “μ-OR endocytosis by immunofluorescence” value (μ-OR [3]) is reported as “promoted substantial endocytosis; also recorded: promoted μ-OR endocytosis” and the Emax (human μ-OR [4]) is reported as 111%. For the same compound, the toxic concentration (HEK 293T cells) was “higher than 50 μM”, the “μ-OR endocytosis, biotin protection assay” value (μ-OR [5]) was “promoted substantial endocytosis; also recorded: promoted μ-OR endocytosis” and the EC50 [1] was 6.3 ± 0.2 µM. The Emax ([1]; read-out: Emax at the μ-OR) was 100%, the “activity at δ-OR (agonist or antagonist)” value [2] was “no significant agonist or antagonist activity” and the Emax (human μ-OR [6]) was 78%.

For CN1CC[C@]23c4c5ccc(O)c4O[C@H]2[C@@H](O)C=C[C@H]3[C@H]1C5 [morphine (1), morphine], the “μ-OR endocytosis by immunofluorescence” value (μ-OR [3]) was “did not promote significant endocytosis” and the “μ-OR endocytosis, biotin protection assay” value (μ-OR [5]) was “induced no significant endocytosis”.

In the case of mitragynine [mitragynine (21)], the “μ-OR endocytosis by immunofluorescence” value (μ-OR [3]) is reported as “did not promote receptor endocytosis”.

In the case of O=C1c2ccccc2-[n+]2ccc3c([nH]c4cc(Br)ccc43)c21 [10 bromofascaplysin (18), 10 bromofascaplysin], the EC50 ([1]; read-out: EC50 μ-OR) is reported as 4.2 ± 3.7 µM.

In the case of COc1cc2ccnc3c2c(c1OC)NC=C3 [aaptamine (10), aaptamine], the “effect on general locomotion” value (WT C57BL/6 mice [7]) is reported as “no effect on general locomotion”, the “effect in forced swim test” value (δ-KO C57BL/6 mice [8]; listed as Aaptamine) is reported as “antidepressant-like activity in WT but not δ-KO mice” and the “effect in forced swim test” value (δ-KO C57BL/6 mice [8]; listed as aaptamine) is reported as “no effect”. The “antidepressant-like activity in forced swim test” value (WT C57BL/6 mice [9]; listed as Aaptamine) was “showed antidepressant-like activity in WT”, the “antidepressant-like activity in forced swim test” value (WT C57BL/6 mice [9]; listed as aaptamine) was “showed antidepressant-like activity” and the “time immobile in forced swim test (average)” value (WT C57BL/6 mice [9]; saline ~30 s) was ~ 10 s. The “effect on general locomotion” value (δ-KO C57BL/6 mice [10]) was “no effect on general locomotion”, the EC50 [1] was 10.1 ± 1.4 µM and the EC50 [2] was 5.1 ± 0.2 µM. For the same compound, the “effect on immobility time in forced swim test” value (WT C57BL/6 mice [11]) was “significant effect on the immobility time”.

With COC1=Cc2ccnc3ccnc(c23)C1=O [demethyl (oxy) –aaptamine (12), demethyl (oxy) –aaptamine] the “μ-OR agonist activity in HTS of extract / LC-MS fractions” value [1] was “very weak partial agonism”, the EC50 ([1]; read-out: EC50 μ-OR) was 4.1 ± 1.2 µM and the “δ-OR agonist activity in HTS of extract / LC-MS fractions” value [2] was “measurable δ-OR agonist activity”.

For C[C@@H](NC(=O)[C@@H](N)Cc1ccc(O)cc1)C(=O)NCC(=O)N(C)[C@@H](Cc1ccccc1)C(=O)NCCO [DAMGO (6), DAMGO], the “μ-OR endocytosis by immunofluorescence” value (μ-OR [3]) was “also promoted endocytosis; also recorded: promoted μ-OR endocytosis”, the “μ-OR endocytosis, biotin protection assay” value (μ-OR [5]) was “promoted significant endocytosis” and the “μ-OR endocytosis, biotin protection assay” value (μ-OR [5]; listed as DAMGO) was “promoted μ-OR endocytosis”.

With CNc1c2c(c3nc4ccccc4c4c3c1N=C4)NCCC2=O [plakinidine A (19), plakinidine A] the “activity at μ-OR (agonist or antagonist)” value [1] was “not active” and the “activity at δ-OR (agonist or antagonist)” value [2] was “not active”.

For CCC(=O)C(CC(C)N(C)C)(c1ccccc1)c1ccccc1 (centres unmarked) [methadone (S6), methadone], the “μ-OR endocytosis by immunofluorescence” value (μ-OR [3]) was “also promoted endocytosis; also recorded: promoted μ-OR endocytosis” and the “μ-OR endocytosis, biotin protection assay” value (μ-OR [5]) was “promoted significant endocytosis; also recorded: promoted μ-OR endocytosis”.

For CC(C)c1c2c(c3nc4ccccc4c4c3c1N=C4)NCCC2=O [plakinidine B (20), plakinidine B], the “activity at μ-OR (agonist or antagonist)” value [1] was “not active” and the “activity at δ-OR (agonist or antagonist)” value [2] was “not active”.
